Measured values published in article PMC6348062 (Journal of medicinal chemistry, 2016).
Blank lines part the entries; values can stand above or below the molecule they belong to.

Legend:
[1] = molecular target: T1, LMW-PTP (Homo sapiens, UniProt P24666); type: biochemical; conditions: for IC50: read-out: IC50 against LMW-PTP, weak ligands, values in mM; for mode of inhibition of LMW-PTP: Lineweaver-Burk, pNPP as substrate
T1 sequence (P24666 1-158): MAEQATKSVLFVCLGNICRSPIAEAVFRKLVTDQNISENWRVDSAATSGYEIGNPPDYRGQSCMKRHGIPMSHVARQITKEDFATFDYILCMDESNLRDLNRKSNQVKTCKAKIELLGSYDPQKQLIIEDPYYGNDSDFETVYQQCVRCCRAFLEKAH

[2] = molecular target: T2, PTP1B (Homo sapiens, UniProt P18031); assay: PTP activity assay with pNPP, PTP1B; type: biochemical; conditions: read-out: IC50 for PTP1B; values in mM
T2 sequence (P18031 1-435): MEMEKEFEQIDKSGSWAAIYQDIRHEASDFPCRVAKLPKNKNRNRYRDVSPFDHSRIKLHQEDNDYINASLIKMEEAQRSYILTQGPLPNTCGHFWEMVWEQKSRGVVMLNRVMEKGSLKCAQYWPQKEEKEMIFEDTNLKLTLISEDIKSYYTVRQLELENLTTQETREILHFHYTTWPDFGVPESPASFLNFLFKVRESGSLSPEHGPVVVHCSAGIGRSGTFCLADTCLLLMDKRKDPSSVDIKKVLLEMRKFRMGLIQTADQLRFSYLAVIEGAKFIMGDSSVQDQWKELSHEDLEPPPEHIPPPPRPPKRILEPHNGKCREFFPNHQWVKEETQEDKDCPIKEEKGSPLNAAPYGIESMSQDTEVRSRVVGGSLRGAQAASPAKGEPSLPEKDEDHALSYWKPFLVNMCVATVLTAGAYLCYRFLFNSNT

[3] = molecular target: T3, SHP2 (Homo sapiens, UniProt Q06124); assay: PTP activity assay with pNPP, SHP2; type: biochemical; conditions: read-out: IC50 for SHP2; values in mM
T3 sequence (Q06124 1-593): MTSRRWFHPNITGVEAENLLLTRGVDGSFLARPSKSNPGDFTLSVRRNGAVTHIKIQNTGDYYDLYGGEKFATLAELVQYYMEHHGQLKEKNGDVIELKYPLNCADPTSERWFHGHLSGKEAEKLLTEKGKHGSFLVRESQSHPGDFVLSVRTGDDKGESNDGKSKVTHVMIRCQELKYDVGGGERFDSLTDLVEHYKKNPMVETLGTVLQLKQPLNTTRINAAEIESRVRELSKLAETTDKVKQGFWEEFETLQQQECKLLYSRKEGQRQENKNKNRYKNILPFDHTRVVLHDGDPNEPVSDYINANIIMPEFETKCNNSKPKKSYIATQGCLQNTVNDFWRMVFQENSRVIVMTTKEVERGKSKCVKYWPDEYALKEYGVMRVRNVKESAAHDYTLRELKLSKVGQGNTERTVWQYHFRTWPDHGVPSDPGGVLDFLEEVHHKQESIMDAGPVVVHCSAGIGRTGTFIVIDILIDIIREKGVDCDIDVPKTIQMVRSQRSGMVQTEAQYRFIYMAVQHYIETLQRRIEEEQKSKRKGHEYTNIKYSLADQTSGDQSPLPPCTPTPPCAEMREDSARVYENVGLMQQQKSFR

[4] = molecular target: T4, PTPH1 (Homo sapiens, UniProt P26045); assay: PTP activity assay with pNPP, PTPH1; type: biochemical
T4 sequence (P26045 1-913): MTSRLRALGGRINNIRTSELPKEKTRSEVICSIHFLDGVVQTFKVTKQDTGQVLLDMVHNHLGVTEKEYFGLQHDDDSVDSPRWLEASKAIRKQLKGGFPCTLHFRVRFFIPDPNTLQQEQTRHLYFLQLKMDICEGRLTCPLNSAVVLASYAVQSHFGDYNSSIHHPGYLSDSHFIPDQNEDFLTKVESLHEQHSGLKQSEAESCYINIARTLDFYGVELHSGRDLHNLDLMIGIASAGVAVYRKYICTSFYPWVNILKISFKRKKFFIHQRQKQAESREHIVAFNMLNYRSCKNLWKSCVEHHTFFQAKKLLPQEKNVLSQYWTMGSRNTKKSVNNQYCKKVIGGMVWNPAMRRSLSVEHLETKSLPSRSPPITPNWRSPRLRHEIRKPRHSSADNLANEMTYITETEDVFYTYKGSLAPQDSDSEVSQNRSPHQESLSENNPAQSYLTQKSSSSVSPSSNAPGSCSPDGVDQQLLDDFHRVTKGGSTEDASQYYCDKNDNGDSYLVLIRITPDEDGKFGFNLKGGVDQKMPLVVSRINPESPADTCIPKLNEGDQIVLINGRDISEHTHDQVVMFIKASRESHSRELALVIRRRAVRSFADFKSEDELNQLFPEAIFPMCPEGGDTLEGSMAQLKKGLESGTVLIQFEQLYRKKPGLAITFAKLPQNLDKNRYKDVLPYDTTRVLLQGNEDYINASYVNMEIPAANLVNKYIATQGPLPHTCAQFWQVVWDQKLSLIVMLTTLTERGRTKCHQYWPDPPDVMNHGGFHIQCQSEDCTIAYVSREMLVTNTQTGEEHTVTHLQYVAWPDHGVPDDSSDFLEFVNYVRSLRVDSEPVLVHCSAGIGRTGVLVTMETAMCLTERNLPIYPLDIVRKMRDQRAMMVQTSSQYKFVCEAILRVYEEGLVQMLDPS

[5] = tested on: panel of 24 phosphatases; assay: Selectivity profiling against panel of 24 phosphatases; type: biochemical; conditions: for inhibitory activity against the phosphatases in the panel: at 200 μM concentration; for preference (selectivity) for LMW-PTP over the panel of other PTPs: over all 24 other phosphatases
[6] = molecular target: T1, LMW-PTP; assay: Screen of SPAA-based focused library at ~10 μM, LMW-PTP; type: biochemical; conditions: compound concentration ~10 μM, crude library wells
[7] = tested on: insulin induced AKT phosphorylation in HepG2 cells; assay: Insulin induced AKT phosphorylation in HepG2 cells; type: cell-based; conditions: 2 h pretreatment, 50 nM insulin 30 min, compound 33 at 16 μM
Summary of the method: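 HepG2 cells grown in DMEM with 10% FBS at 37 °C and 5% CO2. At 60-80% confluence, cells were serum-starved overnight, then given vehicle or test compound for 2 h. They were left unstimulated or stimulated with 50 nM insulin for 30 min, then lysed. Immunoblotting used a 10% polyacrylamide gel with anti-phospho-AKT and anti-AKT antibodies, ECL detection and densitometry. pAKT/AKT ratios were normalized to vehicle.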

SMILES: O=S(=O)(O)CCN1CCOCC1 [MES]
IC50 [1]: > 10 mM

SMILES: NC(=O)C(c1ccccc1)S(=O)(=O)O (centres unmarked) [SPAA, SulfoPhenyl Acetic Amide]
IC50 [1]: 2 mM | IC50 [2]: > 50 mM | IC50 [3]: > 50 mM

SMILES: Cc1c(Br)cc(NC(=O)C(c2ccccc2)S(=O)(=O)O)cc1Br (centres unmarked) [compound 1]
IC50 [4]: > 200 µM

IC50 [4]: > 200 µM
SMILES: O=C(Nc1ccc(OCc2ccccc2)c(Cl)c1)C(c1ccccc1)S(=O)(=O)O (centres unmarked) [compound 2]

SMILES: O=C(Nc1ccc2nc(C(F)(F)F)[nH]c2c1)C(c1ccccc1)S(=O)(=O)O (centres unmarked) [compound 3]
IC50 [4]: > 200 µM | inhibitory activity against the phosphatases in the panel [5]: no inhibitory activity | preference (selectivity) for LMW-PTP over the panel of other PTPs [5]: greater than 35 fold

IC50 [4]: > 100 µM
SMILES: O=C(Nc1ccc(-n2ccnc2)cc1)C(c1ccccc1)S(=O)(=O)O (centres unmarked) [compound 4]

IC50 [4]: > 200 µM
SMILES: O=C(Nc1ccc(N2CCOCC2)cc1)C(c1ccccc1)S(=O)(=O)O (centres unmarked) [compound 5]
inhibitory activity against the phosphatases in the panel [5]: no inhibitory activity

IC50 [4]: > 200 µM
SMILES: O=C(Nc1cnc2ccccc2c1)C(c1ccccc1)S(=O)(=O)O (centres unmarked) [compound 6]
inhibitory activity against the phosphatases in the panel [5]: no inhibitory activity

SMILES: O=C(Nc1nc2ccccc2s1)C(c1ccccc1)S(=O)(=O)O (centres unmarked) [compound 7]
IC50 [4]: > 200 µM | mode of inhibition of LMW-PTP [1]: competitive

IC50 [4]: > 200 µM
SMILES: O=C(Nc1cc(C(F)(F)F)cc(C(F)(F)F)c1)C(c1ccccc1)S(=O)(=O)O (centres unmarked) [compound 8]

SMILES: O=C(Nc1ccccc1)C(c1ccccc1)S(=O)(=O)O (centres unmarked) [compound 9]
inhibitory activity toward LMW-PTP (in words) [1]: significantly reduced activities | fold decrease in inhibitory activity versus compound 7 ([1]; relative to compound 7): > 15 fold

SMILES: O=C(Nc1nccs1)C(c1ccccc1)S(=O)(=O)O (centres unmarked) [compound 10]
inhibitory activity toward LMW-PTP (in words) [1]: significantly reduced activities

SMILES: CCCNC(=O)C(c1ccccc1)S(=O)(=O)O (centres unmarked) [compound 11]
inhibitory activity toward LMW-PTP (in words) [1]: inactive | inhibition against LMW-PTP in library screen [6]: inactive

SMILES: O=C(Nc1nc2ccc([N+](=O)[O-])cc2s1)C(c1ccccc1)S(=O)(=O)O (centres unmarked) [compound 28]
IC50 [4]: > 100 µM | fold more active than compound 7 against LMW-PTP [1]: 3.5 fold | mode of inhibition of LMW-PTP [1]: competitive | preference (selectivity) for LMW-PTP over the panel of other PTPs [5]: over 50 fold

SMILES: CCOC(=O)c1ccc2nc(NC(=O)C(c3ccccc3)S(=O)(=O)O)sc2c1 (centres unmarked) [compound 32]
fold more active than compound 7 against LMW-PTP [1]: 2.5 fold

SMILES: O=C(Cc1ccccc1)Nc1nc2ccc([N+](=O)[O-])cc2s1 [compound 33]
effect on insulin induced AKT phosphorylation (in words) [7]: no effect | inhibitory activity toward LMW-PTP (in words) [1]: completely abolishes
